Assays:
[1] = target: Norepinephrine transporter (Rattus norvegicus, UniProt Q9WTR4); experiment: (§1) Inhibition of Norepinephrine uptake from rat diencephalon-midbrain
[2] = (§2) Inhibition of GABA uptake from rat diencephalon-midbrain,
Summary of the method: (§3)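 P2 synaptosomal fraction prepared from rat brain in 0.32 M sucrose by 1000g and 16500g spins. About 150 µg protein preincubated 15 min at 37 °C with inhibitor in oxygenated Tris/NaCl buffer, pH 7.4, containing 2.7 mM CaCl2 and 10 µM aminooxyacetic acid. Uptake of 1 µM [3H]GABA run for 3 min, then filtered and counted. Accumulation at 0 °C subtracted. Screening at 10, 1 and 0.1 µM in quadruplicate on pooled diencephalon-midbrain tissue.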

[3] = target: T1, GABA-A receptor; anion channel (Rattus norvegicus) (UniProt O09028+P15431+P18506+P18508+P19969+P20236+P23574+P23576+P28471+P28473+P30191+P62813+P63079+P63138+Q91ZM7+Q9ES14); experiment: Displacement of [3H]- muscimol from GABA-A receptor from rat cerebellum membrane at 100 uM; type: tissue-based
[4] = species: Rattus norvegicus; experiment: as §2; type: functional, organism-based
[5] = Dissociation constant pKa (N) of the compound; type: physicochemical
[6] = Dissociation constant pKa (CO2H) of the compound; type: physicochemical
[7] = target: 4-aminobutyrate aminotransferase, mitochondrial (Rattus norvegicus) (UniProt P50554); experiment: Percent of enzyme inhibition by Gamma-amino-N-butyrate transaminase assay method; details: concentration not given here
Chain of 4-aminobutyrate aminotransferase, mitochondrial (Rattus norvegicus) (P50554 28-500 limits assumed): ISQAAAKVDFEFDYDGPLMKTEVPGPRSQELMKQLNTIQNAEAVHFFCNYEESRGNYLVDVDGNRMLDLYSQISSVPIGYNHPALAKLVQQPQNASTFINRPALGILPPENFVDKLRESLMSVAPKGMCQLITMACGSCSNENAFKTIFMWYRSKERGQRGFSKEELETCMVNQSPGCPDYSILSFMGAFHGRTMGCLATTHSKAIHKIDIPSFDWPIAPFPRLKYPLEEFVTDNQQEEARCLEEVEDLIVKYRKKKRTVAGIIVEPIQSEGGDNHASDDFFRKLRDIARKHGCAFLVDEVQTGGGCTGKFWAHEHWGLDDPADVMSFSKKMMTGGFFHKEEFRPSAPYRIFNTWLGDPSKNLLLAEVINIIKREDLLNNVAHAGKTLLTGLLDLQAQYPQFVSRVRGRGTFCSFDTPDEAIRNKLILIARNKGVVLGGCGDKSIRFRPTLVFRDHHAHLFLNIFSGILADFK
Summary of the method: (§4)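 Rat diencephalon-midbrain homogenate in Tris-HCl pH 8.0 with Triton X-100. Incubated with 2 mM α-ketoglutarate, 0.2 mM GABA and 20 µM pyridoxal phosphate, test agent at 1 mM final, 30 min at 37 °C. Blanks held at 4 °C. Glutamate formed read fluorometrically as NADH via glutamate dehydrogenase.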

[8] = target: T2, Glutamate decarboxylase 1 (Rattus norvegicus) (UniProt P18088); experiment: Percent of enzyme inhibition by Glutamate decarboxylase assay method; details: concentration not given here
T2 sequence (whole entry): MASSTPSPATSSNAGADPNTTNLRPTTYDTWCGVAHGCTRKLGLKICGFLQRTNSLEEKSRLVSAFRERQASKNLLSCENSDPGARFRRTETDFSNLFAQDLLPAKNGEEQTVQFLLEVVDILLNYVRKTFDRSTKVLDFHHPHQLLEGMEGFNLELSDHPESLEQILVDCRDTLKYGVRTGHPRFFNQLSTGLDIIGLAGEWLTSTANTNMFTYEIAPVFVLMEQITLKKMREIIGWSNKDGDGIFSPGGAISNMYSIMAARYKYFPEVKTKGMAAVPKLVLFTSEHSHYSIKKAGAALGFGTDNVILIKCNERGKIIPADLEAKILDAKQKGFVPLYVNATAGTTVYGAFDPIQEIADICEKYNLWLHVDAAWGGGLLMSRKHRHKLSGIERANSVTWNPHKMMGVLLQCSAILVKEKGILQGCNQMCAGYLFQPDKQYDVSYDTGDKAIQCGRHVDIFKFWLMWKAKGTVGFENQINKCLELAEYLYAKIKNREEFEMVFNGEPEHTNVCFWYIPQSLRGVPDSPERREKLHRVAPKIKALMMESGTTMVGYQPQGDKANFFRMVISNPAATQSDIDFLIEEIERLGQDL
Summary of the method: (§5)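 Homogenate of rat diencephalon-midbrain in phosphate buffer pH 6.5 with Triton X-100. Incubated with 5 mM l-glutamate, 10 µM pyridoxal phosphate and test agent at 1 mM final, 30 min at 37 °C. Stopped by boiling; boiled-enzyme blanks used. GABA formed quantified fluorometrically with GABAase and NADPH.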

[9] = species: Rattus norvegicus; experiment: Inhibition of GABA uptake from rat diencephalon-midbrain at 10 uM concentration; type: functional; summary of the method: as §3
[10] = species: Rattus norvegicus; experiment: as §1; type: functional
[11] = species: Rattus norvegicus; experiment: Inhibition of GABA uptake from rat diencephalon-midbrain at 100 uM concentration; type: functional
[12] = target: 4-aminobutyrate aminotransferase, mitochondrial (Rattus norvegicus) (UniProt P50554); experiment: Percent inhibition of Gamma-amino-N-butyrate transaminase from rat was evaluated; details: concentration not given here; summary of the method: as §4
[13] = target: T1, GABA-A receptor; anion channel (Rattus norvegicus); experiment: Percent inhibition of [3H]- Diazepam binding to GABA-A Benzodiazepine receptor of rat frontal cortex membranes; type: cell membranes; details: Membrane, concentration not given here
Summary of the method: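 Rat frontal cortex membranes with 1.5 nM [3H]diazepam (KD 9.7 nM). Nonspecific binding defined with 3 µM diazepam.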

[14] = target: T2, Glutamate decarboxylase 1 (Rattus norvegicus); experiment: Percent inhibition of Glutamate decarboxylase from rat was evaluated; details: concentration not given here; summary of the method: as §5
[15] = as §2; details: concentration not given here
Summary of the method: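 Rat diencephalon-midbrain P2 synaptosomal fraction (0.32 M sucrose homogenate, differential centrifugation), pooled from three rats. Preincubated 15 min at 37 °C with inhibitor in oxygenated Tris/NaCl buffer pH 7.4 containing 2.7 mM CaCl2 and 10 µM aminooxyacetic acid. Then 3 min uptake of 1 µM [3H]GABA, filtration, scintillation counting, minus 0 °C uptake. Screened at 10, 1, 0.1 µM in quadruplicate.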

[16] = target: Serotonin 1 (5-HT1) receptor (Rattus norvegicus) (UniProt P28564+P30940+P19327+P28565); experiment: Percent inhibition of 5-hydroxytryptamine 1 receptor from rat cortex membrane using [3H]- serotonin as radioligand at 33 uM
[17] = Distribution coefficient was evaluated; type: physicochemical; details: octanol/water
Summary of the method: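 Distribution coefficient (log D) measured between 1-octanol and phosphate buffer, pH 7.4.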

[18] = target: Muscarinic acetylcholine receptor (Rattus norvegicus) (UniProt P08482+P08483+P08485+P08911+P10980); experiment: Percent inhibition of Muscarinic acetylcholine receptor from rat striatal membrane using [3H]- QNB as radioligand at 100 uM
Summary of the method: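 Displacement on rat striatal membranes using 0.23 nM [3H]QNB (KD 0.20 nM). Nonspecific binding defined with 1 µM atropine.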

[19] = Dissociation constant pKa (N) was evaluated; type: physicochemical
[20] = Dissociation constant pKa (CO2H) was evaluated; type: physicochemical
[21] = target: D(2) dopamine receptor (Rattus norvegicus) (UniProt P61169); experiment: Percent inhibition of Dopamine receptor D2 from rat striatal membrane using [3H]- spiroperidol as radioligand at 50 uM
Chain of D(2) dopamine receptor (Rattus norvegicus) (P61169 whole entry): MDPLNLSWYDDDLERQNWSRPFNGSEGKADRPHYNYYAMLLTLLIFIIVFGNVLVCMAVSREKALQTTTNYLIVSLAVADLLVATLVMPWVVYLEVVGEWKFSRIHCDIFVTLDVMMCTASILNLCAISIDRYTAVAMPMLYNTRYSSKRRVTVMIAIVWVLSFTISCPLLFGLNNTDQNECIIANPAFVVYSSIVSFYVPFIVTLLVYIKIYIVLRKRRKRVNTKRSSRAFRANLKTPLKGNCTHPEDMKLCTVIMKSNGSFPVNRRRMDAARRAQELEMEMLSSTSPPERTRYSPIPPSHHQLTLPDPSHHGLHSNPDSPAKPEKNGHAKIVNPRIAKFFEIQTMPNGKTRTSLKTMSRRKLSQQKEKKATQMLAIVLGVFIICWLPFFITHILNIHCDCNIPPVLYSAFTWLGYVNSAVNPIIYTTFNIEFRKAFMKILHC
Summary of the method: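 Rat striatal membranes with 0.22 nM [3H]spiroperidol (KD 0.287 nM). Nonspecific binding defined with 1 µM d-butaclamol.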

[22] = target: Adrenergic receptor alpha-1 (Rattus norvegicus) (UniProt P15823+P23944+P43140); experiment: Percent inhibition of alpha-1 adrenergic receptor from rat cortical membrane using [3H]- WB-4101 as radioligand at 10 uM
Summary of the method: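 Rat cortical membranes labelled with 0.22 nM [3H]WB4101 (KD 0.306 nM). Nonspecific binding defined with 100 µM norepinephrine.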

[23] = target: T1, GABA-A receptor; anion channel (Rattus norvegicus); details: Cerebellum, 0.003-0.006 uM
[24] = species: Rattus norvegicus; experiment: Inhibition of GABA uptake from rat diencephalon-midbrain; type: functional; summary of the method: as §3
[25] = target: T2, Glutamate decarboxylase 1 (Rattus norvegicus); experiment: Percent of enzyme inhibition by Glutamate decarboxylase (GAD) assay method; details: concentration not given here; summary of the method: as §5
[26] = target: GABA-A receptor; anion channel; experiment: Displacement of [3H]- muscimol from GABA-A receptor from rat cerebellum membrane at 0.24-0.45 uM; type: tissue-based
[27] = species: Rattus norvegicus; experiment: Inhibition of GABA uptake from rat diencephalon-midbrain at 1 uM concentration; type: functional; summary of the method: as §3

Chain of Norepinephrine transporter (Q9WTR4 whole entry): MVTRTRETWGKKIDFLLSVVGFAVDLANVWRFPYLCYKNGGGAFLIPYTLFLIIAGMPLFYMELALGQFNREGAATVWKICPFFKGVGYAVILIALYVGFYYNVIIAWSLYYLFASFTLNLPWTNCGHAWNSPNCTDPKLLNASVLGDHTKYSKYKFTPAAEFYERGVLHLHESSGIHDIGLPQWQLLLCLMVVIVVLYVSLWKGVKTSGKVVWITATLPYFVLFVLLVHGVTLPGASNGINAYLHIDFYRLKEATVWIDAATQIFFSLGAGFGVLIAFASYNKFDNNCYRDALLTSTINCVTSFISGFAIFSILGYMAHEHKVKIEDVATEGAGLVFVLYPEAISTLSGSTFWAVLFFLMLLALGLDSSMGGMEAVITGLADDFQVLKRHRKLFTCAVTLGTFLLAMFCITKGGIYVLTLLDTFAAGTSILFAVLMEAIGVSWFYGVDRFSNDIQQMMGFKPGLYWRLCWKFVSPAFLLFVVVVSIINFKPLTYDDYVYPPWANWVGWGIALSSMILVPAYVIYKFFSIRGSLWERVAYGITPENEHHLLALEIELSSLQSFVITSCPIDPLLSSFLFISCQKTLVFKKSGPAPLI

O=C(O)C1CN(CCC=C(c2ccccc2)c2ccccc2)CCC1O (configuration not stated)
IC50 [1]: 33.6 µM
IC50 [2]: 0.26 µM
inhibition [3]: 48%

O=C(O)C1CCCNC1 (configuration not stated) [NIPECOTIC ACID]
IC50 [4]: 3.94 µM
pKa [5]: 10.3
pKa [6]: 3.45
inhibition [7]: 3%
inhibition [8]: 0%

O=C(O)C1CCCC(NCCC=C(c2ccccc2)c2ccccc2)C1 (configuration not stated)
Inhibition [9]: 54%
IC50 [10]: 29.9 µM

O=C(O)C1CNCCC1O (configuration not stated)
IC50 [4]: 4.56 µM
Inhibition [10]: 7%
inhibition [3]: 10%

CCOC(=O)C1CCCN(CCC=C(c2ccccc2)c2ccccc2)C1 (configuration not stated)
Increase [11]: 17%

NOCC(=O)O
inhibition [7]: 83%

O=C(O)C1=CCCN(CCC=C(c2ccccc2)c2ccccc2)C1
IC50 [4]: 0.2 µM
inhibition [12]: 9%
IC50 [10]: 58.2 µM
inhibition [3]: 8%
inhibition [13]: 5%
inhibition [14]: 7%

O=C(O)C1CCCN(CC=C(c2ccccc2)c2ccccc2)C1 (configuration not stated)
Inhibition [9]: 5%

COC(=O)C1=CCCNC1
inhibition [15]: 4%

NC1CCCC(C(=O)O)C1 (configuration not stated)
IC50 [4]: 8.13 µM

CN(C)CCCN1c2ccccc2CCc2ccccc21 [IMIPRAMINE]
Inhibition [11]: 68%
IC50 [10]: 0.027 µM

O=C(O)[C@@H]1CCCNC1 [(R)-NIPECOTIC ACID]
IC50 [4]: 1.69 µM

O=C(O)[C@H]1CCCN(CCC=C(c2ccccc2)c2ccccc2)C1
IC50 [4]: 1.91 µM
IC50 [10]: 180 µM

O=C(O)CC1CCN(CCC=C(c2ccccc2)c2ccccc2)C1 (configuration not stated)
IC50 [1]: 108 µM
IC50 [2]: 0.12 µM
inhibition [3]: 20%

O=C(O)C1CCCN(CCC=C(c2ccccc2)c2ccccc2)C1 (configuration not stated)
inhibition [16]: 16%
IC50 [4]: 0.2 µM
logD [17]: 1.14
inhibition [18]: 12%
pKa [19]: 9.36
pKa [20]: 3.32
inhibition [21]: 22%
inhibition [22]: 12%
inhibition [12]: 12%
IC50 [10]: 117 µM
inhibition [3]: 8%
inhibition [13]: 21%
inhibition [14]: 7%

NCc1cc(O)no1
inhibition [23]: 0.004%

O=C(O)[C@H]1CCCNC1 [(S)-NIPECOTIC ACID]
IC50 [24]: 9.88 µM

O=C(O)C1=CCCNC1 [GUVACINE]
IC50 [4]: 4.92 µM
inhibition [25]: 0%
inhibition [7]: 7%
inhibition [3]: 27%

O=C(O)C1CCCN(CCCC(c2ccccc2)c2ccccc2)C1 (configuration not stated)
Inhibition [9]: 27%

O=C(O)CCCNCCC=C(c1ccccc1)c1ccccc1
IC50 [1]: 35.1 µM
IC50 [2]: 16.5 µM
inhibition [3]: 35%

O=C(O)CC1CCNC1 (configuration not stated)
IC50 [4]: 1.54 µM
IC50 [26]: 0.33 µM

O=C(O)C1CCCN(CCCC=C(c2ccccc2)c2ccccc2)C1 (configuration not stated)
Inhibition [27]: 31%

CCOC(=O)C1CCCNC1 (configuration not stated)
Inhibition [11]: 52%

O=C(O)[C@@H]1CCCN(CCC=C(c2ccccc2)c2ccccc2)C1
IC50 [4]: 0.11 µM
IC50 [10]: 123 µM

NNC(=O)c1ccncc1
inhibition [8]: 42%

— ChEMBL document CHEMBL1122999 (J Med Chem, 1985)
